Assay results as given in article PMC5518789 (Journal of bone and mineral research : the official journal …, 2017).
“Also recorded” adds a separate entry of the source.

Assays:
[1] = system: PTHrP(1-15)-mAb; assay: Dot blot with PTHrP; format: binding; settings: nitrocellulose, 100, 10 and 1 ng, chemiluminescence
Procedure, shortened: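 The test peptide, PTHrP(1-141), PTHrP(1-37), PTH(1-34) and IL-8 were each spotted at 100, 10 and 1 ng onto nitrocellulose under nondenaturing conditions. Blots were probed with an N-terminal PTHrP(1-15) monoclonal antibody and developed by chemiluminescence.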

[2] = system: PTHrP(12-48) polyclonal Ab; assay: Dot blot with PTHrP; format: binding, chicken; settings: nitrocellulose, nondenaturing, 100, 10 and 1 ng, chemiluminescence
Procedure, shortened: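 The peptide panel (test peptide, PTHrP(1-141), PTHrP(1-37), PTH(1-34), IL-8) was spotted at 100, 10 and 1 ng on nitrocellulose without denaturation. The probe was a chicken polyclonal IgY raised against the KLH-conjugated test peptide, depleted of PTHrP(1-37) by negative selection and affinity-purified on a test-peptide column. Detection was by chemiluminescence.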

[3] = system: PTHR1 (PTHR1-expressing SaOS2 cells); settings: cited from earlier work
[4] = system: PTHR1 (PTHR1-expressing SaOS2 cells); assay: Competitive cAMP ELISA in SaOS2 cells; format: cell-based, human; settings: PTH(1-34) 1 and 10 nM, 10 min, IBMX pretreatment, representative of three independent experiments
Procedure, shortened: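 SaOS2 cells were grown in RPMI 1640 with 10% FBS and antibiotics at 37°C and 5% CO₂, with medium changed every 3 days. Confluent cultures were serum-starved for 6 h, pretreated with IBMX for 15 min, then exposed to ligand for 10 min. Cells were lysed, and cAMP was quantified by a competitive ELISA kit following the manufacturer's protocol.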

[5] = system: human OCLs and their precursors (PBMCs); assay: Internalization assay in human osteoclasts and precursors; format: cell-based
Procedure, shortened: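 Thawed human PBMCs were seeded at 500,000 cells/well on chamber slides in alpha-MEM + 10% FBS with mCSF (25 ng/mL) ± RANKL (50 ng/mL) at 37°C, 5% CO₂. On day 7, test peptide (100 nM) was added with serum for 15, 30, 60 or 90 min. Cells were fixed in 4% paraformaldehyde (4°C, 15 min), permeabilised with 0.02% Triton X-100 and blocked with BlokHen 1:10. They were stained with chicken anti-test-peptide antibody plus DAPI, with a no-primary control, and imaged by fluorescence or confocal microscopy.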

[6] = system: other resident bone and bone marrow cells; assay: Uptake in other resident bone and bone marrow cells; format: cell-based; settings: in vitro or in vivo; data not shown
[7] = system: mesenchymal lineage cells; assay: Effect on mesenchymal lineage cells; format: cell-based; settings: in vitro or in vivo; data not shown
[8] = system: PTHR1 (SaOS2 or any other PTHR1-expressing cell); assay: PTHR1 antagonism of PTHrP; format: cell-based, human; settings: data not shown
[9] = system: human OCL precursors and differentiated OCLs (PBMCs); assay: Cleaved caspase 3; format: cell-based; settings: for total cells positive for cleaved caspase-3, controls day 0: OCL precursors, vehicle or mCSF without or with RANKL on day 0, 24 h
Procedure, shortened: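 Frozen human PBMCs were thawed at 37°C and seeded at 500,000 cells/well on chamber slides in alpha-MEM + 10% FBS with mCSF (25 ng/mL) ± RANKL (50 ng/mL) at 37°C, 5% CO₂. Cells were treated 24 h with test peptide (50 nM) or TNFα (200 ng/mL) on day 0 or day 7. They were then fixed, permeabilised and stained with anti-cleaved caspase 3 (Asp175) at 1:400 plus a 1 h secondary, with DAPI nuclei. Positive cells were counted by fluorescence or confocal microscopy.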

[10] = system: PTHrP(12-48) Ab; assay: Western blot with PTHrP; format: binding, chicken; settings: SDS-PAGE (12%) immunoblot; PTHrP(12-48) 1 mM, 100 µM, 10 µM; two independent series of experiments
Procedure, shortened: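 Peptides and IL-8 were run on 12% SDS-PAGE and transferred to nitrocellulose. Blots were blocked for 30 min in BlokHen (1:10 in water), then washed in PBS with 0.05% Tween-20. They were probed with chicken polyclonal IgY (raised against KLH-conjugated PTHrP(12-48) and PEG-precipitated from egg yolk) or a PTHrP(1-15) monoclonal, then a secondary antibody. Detection was by chemiluminescence. Blots were stripped for 30 min at RT and reprobed for IL-8.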

[11] = system: cells (PTHR1-dependent); settings: cited from earlier work
[12] = system: human OCL precursors / OCLs (PBMCs); assay: Osteoclastogenesis, TRAP+ MNC count; format: cell-based; settings: RANKL 50 ng/mL + mCSF 25 ng/mL versus mCSF; day 10; Fig. 3A, p < 0.001

Molecule: IL-8: interleukin 8, control in dot blots
- recognition by PTHrP(1-15) mAb [1]: not recognized by either PTHrP Ab
- recognition by PTHrP(12-48) Ab [2]: not recognized by either PTHrP Ab

Molecule: PTH(1-34): activates cAMP production via PTHR1, used as a positive control (SVSEIQLMHNLGKHLNSMERVEWLRKKLQDVHNF; Parathyroid hormone; UniProt P01270 32-65, looked up, fragment)
- activation of cAMP production via PTHR1 (literature) ([3]; 50 nM): activates cAMP production via PTHR1
- cAMP production (positive control) [4]: stimulated cAMP production; also recorded: stimulated the expected increase in cAMP

Molecule: PTHrP(1-36): PTHR1 ligand to which SaOS2 cells respond [reference compound]
- SaOS2 response / activation of Gαs ([3]; SaOS2 cells, 36 (response), 42 (Gαs)): trigger the activation of Gαs
- internalization into day 7 cells ([5]; PTHrP(1-36), similar treatment (Supplemental Fig. 2)): no internalization

Molecule: PTHrP(1-37): N-terminal peptide used in dot blots and ELISA
- recognition by PTHrP(1-15) mAb [1]: recognized an antigen present in full-length PTHrP(1-141) as well as PTHrP(1-37)

Molecule: PTHrP(1-141): full-length recombinant PTHrP, gift of Dr. T.J. Martin
- recognition by PTHrP(1-15) mAb [1]: recognized an antigen present in full-length PTHrP(1-141)
- recognition by PTHrP(12-48) Ab [2]: but not PTHrP(1-141)

Molecule: PTHrP(12-48): unique peptide fragment of parathyroid hormone-related protein (PTHrP); New England Peptides Inc. (GKSIQDLRRRFFLHHLIAEIHTAEIRATSEVSPNSKP; Parathyroid hormone-related protein; UniProt P12272 48-84, looked up, fragment)
- recognition by PTHrP(1-15) mAb [1]: but not PTHrP(12-48)
- uptake in other resident bone and bone marrow cells [6]: unable to show an effect of PTHrP(12-48) on mesenchymal lineage cells or observe any apparent uptake in other resident bone and bone marrow cells
- effect on mesenchymal lineage cells [7]: unable to show an effect of PTHrP(12-48) on mesenchymal lineage cells
- antagonist or partial antagonist action at PTHR1 ([8]; SaOS2 or any other PTHR1-expressing cell): unable to show any significant antagonist or partial antagonist actions
- antagonism of PTHrP(1-36) agonist activity at PTHR1 [8]: nor does PTHrP(12-48) antagonize agonist activity of PTHrP(1-36) at the PTHR1
- cleaved caspase 3-positive cells, day 7 ([9]; 50 nM, 24 h, cells cultured for 7 days, Fig. 4C, D, p < 0.05): significantly increased the number of cleaved caspase 3-positive cells
- cleaved caspase 3 increase compared with TNFα ([9]; PTHrP(12-48) 50 nM versus TNFα 200 ng/ml, 24 h): comparable to the effects observed following treatment with TNFα
- recognition by PTHrP(12-48) Ab [10]: specifically recognized the 4-kDa PTHrP(12-48); also recorded: specifically recognized by PTHrP(12-48) Ab
- time to internalization into primary human OCLs and their precursors ([5]; 100 nM, day 7 cells, immunofluorescence): ≤ 60 min
- internalization into OCLs ([5]; 100 nM, in presence of serum, day 7 cells, mCSF (25 ng/mL)+RANKL (50 ng/mL), 15, 30, 60 and 90 min, immunofluorescence, three independent experiments): observed in OCLs 60 min after the addition
- internalization into mononuclear cells (precursors) ([5]; 100 nM, mCSF alone, Fig. 2H panel iv, immunofluorescence): observed in mononuclear cells cultured in the presence of mCSF alone

Molecule: PTHrP(67-93): PTHrP fragment shown to translocate into cells (YLTQETNKVETYKEQPLKTPGKKKKGK; Parathyroid hormone-related protein; UniProt P12272 103-129, looked up, fragment)
- translocation into cells [11]: translocate into cells in a PTHR1-dependent fashion

Molecule: PTHrP(94-108): PTHrP fragment shown to translocate into cells (PGKRKEQEKKKRRTR; Parathyroid hormone-related protein; UniProt P12272 130-144, looked up, fragment)
- translocation into cells [11]: translocate into cells in a PTHR1-dependent fashion

B1: RANKL: receptor activator of NF-κB ligand, R&D Systems (protein, UniProt O14788 140-317, looked up)
Tumor necrosis factor ligand …: IRAEKAMVDGSWLDLAKRSKLEAQPFAHLTINATDIPSGSHKVSLSSWYHDRGWAKISNMTFSNGKLIVNQDGFYYLYANICFRHHETSGDLATEYLQLMVYVTKTSIKIPSSHTLMKGGSTKYWSGNSEFHFYSINVGGFFKLRSGEEISIEVSNPSLLDPDQDATYFGAFKVRDID
- number of TRAP+ MNCs, effect of RANKL [12]: significantly increased the number of TRAP+ MNCs
- total cells positive for cleaved caspase-3, controls day 0 [9]: less than 25%

B2: mCSF: culture factor for osteoclast precursors, R&D Systems (protein, UniProt P07141 33-552, looked up)
Macrophage colony-stimulating …: KEVSEHCSHMIGNGHLKVLQQLIDSQMETSCQIAFEFVDQEQLDDPVCYLKKAFFLVQDIIDETMRFKDNTPNANATERLQELSNNLNSCFTKDYEEQNKACVRTFHETPLQLLEKIKNFFNETKNLLEKDWNIFTKNCNNSFAKCSSRDVVTKPDCNCLYPKATPSSDPASASPHQPPAPSMAPLAGLAWDDSQRTEGSSLLPSELPLRIEDPGSAKQRPPRSTCQTLESTEQPNHGDRLTEDSQPHPSAGGPVPGVEDILESSLGTNWVLEEASGEASEGFLTQEAKFSPSTPVGGSIQAETDRPRALSASPFPKSTEDQKPVDITDRPLTEVNPMRPIGQTQNNTPEKTDGTSTLREDHQEPGSPHIATPNPQRVSNSATPVAQLLLPKSHSWGIVLPLGELEGKRSTRDRRSPAELEGGSASEGAARPVARFNSIPLTDTGHVEQHEGSSDPQIPESVFHLLVPGIILVLLTVGGLLFYKWKWRSHRDPQTLDSSVGRPEDSSLTQDEDRQVELPV
- total cells positive for cleaved caspase-3, controls day 0 [9]: less than 25%
